Test system: MS2 coat protein
Assay: apparent Kd, MS2 coat protein; higher = weaker binding; RNA-MaP array; FMN 200 µM where present
Summary of the method: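 Binding was read on Illumina sequencing-chip clusters where stalled E. coli RNA polymerase had transcribed each design. A titration of SNAP-549-labelled MS2 coat protein began at 0.7 or 1.5 nM and doubled to 3 µM, once without ligand and once with constant ligand, in 100 mM Tris-HCl pH 7.5, 80 mM KCl, 4 mM MgCl2, BSA, DTT, yeast tRNA and Tween-20. The apparent Kd is the median of filtered per-cluster binding-curve fits, based on green signal normalised to red-channel RNA signal and control-cluster median Fmax.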

[1] = designed as: ON switch for flavin mononucleotide, no ligand
[2] = ligand present: flavin mononucleotide, designed as: ON switch for flavin mononucleotide
[3] = designed as: OFF switch for flavin mononucleotide, no ligand
[4] = ligand present: flavin mononucleotide, designed as: OFF switch for flavin mononucleotide

| Sequence | apparent Kd [1] [nM] | apparent Kd [2] [nM] | apparent Kd [3] [nM] | apparent Kd [4] [nM] |
| --- | --- | --- | --- | --- |
| UGGUAACAUGAGGAUCACCCAUGUCAAAUGAAUCGAGGAUAUGGGAAUUAACAACACAAACUAGAAGGCGAAUUUG | 303 | 247 | – | – |
| UUACUACAUGAGGAUCACCCAUGUCAGGAUAUUGUCUAUACUUUGGAAUAUGUGUCGACAAGAAGGGACUAUAU | – | – | 23.5 | 39.9 |
| CACGAAGGAGGAUAUAUUAAGGCAGAUCCUAUACAUCGGUUACAUGAGGAUCACCCAUGUAGAAGGCCUACAAA | – | – | 49 | 185 |
| GCACUUAGAGAUUUACCGUUACUAACAUGAGGAUCACCCAUGUAGGAUAUGCUAAUAGUAUUGAAGCAGAAGGACACUAAGUGC | – | – | 5 | 5.18 |
| GUUUAGUGAGGAUAUGUGGCGUGGAUCGAGCGCGGUCGGCUACAGAAGGCACAUGAGGAUCACCCAUGUUUCUC | – | – | 106 | 280 |
| GCUGGACAAGGAUAUGCAUUCGUGCUUCGGCACGUAAGGUCACAUGAGGAUCACCCAUGUAGAAGGUGUCCAGC | – | – | 18.6 | 34 |
| CCUUGACAUGAGGAUCACCCAUGUGAGGAUAUGAUGCGAUCGUCGAAAGACGAUAGCAUCAGAAGGCACAUAUG | – | – | 23.4 | 95.7 |
| GUAGCAUUCCGAGGAUAUUCAGGGCGUGGAUAUACAUGAGGAUCACCCAUGUGGCGGAAGCCUAGGGAGAAGGCGGGCUGCUUC | 27.8 | 18.6 | – | – |
| CUGAGGUCAGGAUAUGCAUGGCGGGACUUGCGUCGUGGCGUGGAGAAGGGACAUGAGGAUCACCCAUGUGGAGU | – | – | 79 | 54.2 |
| UCUACAUAAAUUCAUCAAUACAGUAAGGAUAUGAGAUACAUGAGGAUCACCCAUGUGCAUGUGAAUUAGAAGGUACAAUUAACU | – | – | 14.4 | 12 |
| CCCACACUUGUGAGGAUAUGGAUAGCUGCUGCUGAUUAGAAGGCACAUGAGGAUCACCCAUGUCACCCUCAUGG | – | – | 278 | 255 |
| AGUGCUAUGUAGAAGGCAGAUCUGAUUCAGAUCUGAGGAUAUACAUGAGGAUCACCCAUGUUAUGCACCAGCACGAGAGUGCAG | – | – | 9.24 | 22.6 |
| UACGGGAGUGGAGGAUAUGCGUAGUACGCUAGAGCAGAAGGCCACAUGAGGAUCACCCAUGUGUCGUCGAAUGCGAUACGCUGG | – | – | 17.6 | 77.3 |
| AUAUAUCAUACAGGAUAUACAUGAGGAUCACCCAUGUGUCCUCCAUAAUUGACACCAAUUAUGCUGUAGAAGGGUAUGAUAUAU | – | – | 293 | 258 |
| AGUAACAGAGGAUAUACUAUUUUAUGUGUUUAUUAUUUUGAACAUGAGGAUCACCCAUGUAGAAGGCUGAAUAA | – | – | 27 | 30.1 |
| CCUUUCCGAGGAUAUACAUGAGGAUCACCCAUGUGAUCCUAAGGCUGAUCAAGCCUAUGUAGAAGGCGCAAAUC | – | – | 133 | 182 |
| CAGCGCUGUCGAGAGGAUAUGCGGUGAUGGACAUGAGGAUCACCCAUGUUAGCGAUGGCAUUACGGUAGAAGGCUCUACAGCUGC | 40.3 | 16.4 | – | – |
| UCAAUUUUGCGAGGAUAUCGACCAUUCCUCUUUACAUGAGGAUCACCCAUGUUCUUUUUCUACAACGAGAAGGCGCUCAUAGUU | – | – | 55.5 | 67.1 |
| UGAGCCUCGUGAGGAUAUACAUGAGGAUCACCCAUGUAGUAAAGUGAACGGAGGAAACUCCGAAUGUAGAAGGCACGAGGCUCA | – | – | 13.2 | 85.8 |
| UUGGACGUCGUAGGAUAUGUAGGAUAUUCCUACAUGAGGAUCACCCAUGUUGACAUCGAAGAAGGACAGAAGGACGAUGUCCAU | 88 | 5.29 | – | – |
| CGGGAGGAAGGAUAUACACGGCCUCCUAGAAUAAAUCCUGGACAUGAGGAUCACCCAUGUAGAAGGUCCACCGA | – | – | 18.9 | 24.4 |
| AAAAGUCCUGAGGAUAUCGAAACUCCAUUAGGACGAGAAGGCGGGACAUGAGGAUCACCCAUGUGGGCGAGCUC | – | – | 232 | 475 |
| AGUGUCAUCGAGAAGGCCUCAUGGACAUGAGGAUCACCCAUGUAAAAUGGGAGGAUAUCGAUGAUACAGCUACGUUUCGUAGCA | 226 | 69.7 | – | – |
| UAUAACCAAGGAUAUACAUGAGGAUCACCCAUGUAAUAUAGUAUAAUAUAUGUAAAAUGUAGAAGGUGGGAUGU | – | – | 32 | 34 |
| GCAGCACUCUUUAACAUGAGGAUCACCCAUGUCAAAAGACAUGAGGAUAUGCAUCUGAAGAAGAUGCAGAAGGCAUUGUGCUGC | 32.3 | 6.94 | – | – |
| UAUUUUUAUGUAAGGAUAUGGGUUUGGUUGCGGGCUUAGAAGGUACAUGAGGAUCACCCAUGUAUUUUGUGCAU | – | – | 32.8 | 35.3 |
| ACAUGAGGAUCACCCAUGUGUGCAUAGGAUAUUGAGGAUUAGGGAUAUUAUUAUGGAUUUGCCCACAAGAAGGAUGAAAGUGUU | 17.8 | 15.7 | – | – |
| GUGGCUAGUACAGGAUAUUAGUGCGUGUAGUAUUGAGAAGGGUACAUGAGGAUCACCCAUGUGAUCAAUCACUGUUAAGGUCGC | – | – | 252 | 177 |

| Sequence | apparent Kd [1] [nM] | apparent Kd [2] [nM] | apparent Kd [3] [nM] | apparent Kd [4] [nM] |
| --- | --- | --- | --- | --- |
| AGACUGCGUAGAAUUAGCAGCCGACAGGAUAUGACAUGAGGAUCACCCAUGUGAACUACAAAGGAUCAGAAGGGUCACGACACA | – | – | 20.1 | 24.4 |
| GGAGCCGGCACUGAGGAUAUUCAUAUUAAAACAUGAGGAUCACCCAUGUAGGCCAGAAGGCCUUGGGAGAAGGCAGGUCGACUCG | 406 | 28.9 | – | – |
| GGAUGACAAAGUCAUCCUAUUCGAACAUGAGGAUCACCCAUGUAGGAUAUGCUUCUCAAAGAGAAGCAGAAGGACAUGUGCCUU | – | – | 32 | 182 |
| UAAACACCCUCAUGUGCCUGAGGACAUGAGGAUCACCCAUGUAAGGAUAUAGCCAUUAAAUCUAACUAGAAGGUACAGGACAUC | – | – | 242 | 169 |
| UAUCUAUUUAUGGGAUUAGAAUAUGAGGAUAUCAUUUAUUUAUACAUGAGGAUCACCCAUGUUUCUGAGAAGGCAUAUUUAAUA | 20.3 | 6.73 | – | – |
| AAAACAUGAGGAUCACCCAUGUAUAGAUCGAUUAUUAGGAGUGAGGAUAUGCAAGUUAUAAGGUAGCAGAAGGCACUGGGAAAA | 25.7 | 24.8 | – | – |
| AACCUAUUACAGAAGGCCAGCUACAUGAGGAUCACCCAUGUCGAGUCAUGGAGGAUAUGUAGUAAUUUGCCCGCGGGCGAGUAC | 31.3 | 5.78 | – | – |
| UGGCUACAUGAGGAUCACCCAUGUCAGGAUAUGCCGUCGGCUUGCGUUCGUCGUUCGGGUAGAAGGGACUGCGG | – | – | 85.3 | 106 |
| CCGAUAAUGUAGGAUAUCGUAUCGGAAACGAUACGAGAAGGACAAACAUGAGGAUCACCCAUGUUCCUUAACGG | – | – | 15.5 | 16.5 |
| GCACAUGGCAUAGGAUAUAGAUCGAUUGUUUAAAUAGGUAGUUGGACUUAACUAGAAGGAUGAAACAUGAGGAUCACCCAUGUA | 394 | 68 | – | – |
| GAUUUAGAGCAGGAUAUCAUAGAAUUGUAUGAAUGAGAAGGGCUCACAUGAGGAUCACCCAUGUGGUCCUAGAU | – | – | 21.7 | 132 |
| CUUUUGUGAGGAUAUUAGUAGUAAAUAAAUAAAAUUACUACUUAGAAGGCACAUGAGGAUCACCCAUGUUCCUC | – | – | 26.9 | 219 |
| UUCGCUAAGGUGUAGCGAGACUUGCAAGAAGGGUGAAGAACAUGAGGAUCACCCAUGUAAGCCUUACAGGAUAUUGCUUGACGA | 106 | 36.4 | – | – |
| GGCGGUGACAUAGGAUAUCUUCUAAUGCACAUGAGGAUCACCCAUGUCGCUACGCACGGGUUUGAAGAGAAGGGUGUUCGUGCC | 346 | 286 | – | – |
| UGAAACUACGAGAAGGACAUGUGGUCCUUCAGUUACAUGAGGAUCACCCAUGUAGGAUAUCGUAGUUUCAGGAUCGUGAGAUCU | – | – | 38.5 | 12.7 |
| ACAAGAUCAGGAUAUACAUGAGGAUCACCCAUGUAUAUCAAAAAGGGACUUUCUUAAUGUAGAAGGGAUCAUGU | – | – | 14 | 12.7 |
| GACAUGAGGAUCACCCAUGUCCCUCCAGAAGGCUGGCGCGCGAAACCUAUCUCGGUUCCGCGCACAGAGGAUAUGGGCGGUUGG | 181 | 29.8 | – | – |
| GCGCUUAAACAGAAGGCCAAAUACAUGAGGAUCACCCAUGUCGAAUCAUGGAGGAUAUGUUAUUAAUUACACGCAGAUGAGCGC | 124 | 10.7 | – | – |
| GUCAGCUCGUGAGGAUAUACAACACUGCUUCGGCAGUGUAUUAAGAUCACAUGAGGAUCACCCAUGUAGAAGGCACGAGCUGAA | – | – | 13.7 | 245 |
| ACAAGUUCACAUGAGGAUCACCCAUGUGGUCGCUAAUAUACCAGAAGGGUGGGUCCUAAUGAUGUACAGGAUAUGGAGUAGGCG | 198 | 81.7 | – | – |
| GGGCGACAUGAGGAUCACCCAUGUCAGGAUAUCGGGCCCGGGCCGAAAGGCCCGGGCCCGAGAAGGGACAGCCC | – | – | 18.8 | 16.6 |
| CGUGAAAACAUAGGAUAUUGUUACAUGAGGAUCACCCAUGUCAACCAUUUAUCUCAAAUUGUUGACAAGAAGGAUGAGGUCACG | 118 | 38.9 | – | – |
| GCAGGUUUACGAGGAUAUGGGUGGUACGGACAUGAGGAUCACCCAUGUCUCCCAGAAGGCGUAGCCCAACAAAGAGAACAGGAG | 160 | 22.5 | – | – |
| AAUAUGAGCUGGUUAUAAAACCUGACAUGAGGAUCACCCAUGUAGGAUAUCAGCACGAUAAGUGCUGAGAAGGACAUCCAGCUC | – | – | 13.4 | 14 |
| AAAAAACAUGAGGAUCACCCAUGUAAUAAAACGUCAGGAUAUUGAUUUUAUUAUUUAUUGCAAGAAGGGACAAAAA | 56.5 | 24 | – | – |
| GUAAAUCAUGUAGGAUAUGCAUGGCGAAGCUACGCAGAAGGACAUGAGGAUCACCCAUGUCUCUCCGUCUGCAUACAGACGGAG | – | – | 26.9 | 230 |
| AAAUAGAAUGAGGAUAUCGUACUGGAUAUAGUGCGAGAAGGCAUUACAUGAGGAUCACCCAUGUUUUGUUGGGA | – | – | 25.6 | 76.6 |

— the EternaBench riboswitch data
